Measurements: ChEMBL document CHEMBL1127602, “Synthesis and tissue biodistribution of [omega-11C]palmitic acid. A novel PET imaging agent for cardiac fatty acid metabolism” (J Med Chem, 1994)
Where “and” joins values, the source holds several entries; their conditions need not be identical. Identical values can stand only once.

What was measured:
[1] = test system: Rattus norvegicus; assay: Biodistribution in rat liver after 5 min of intravenous injection at a dose of […]; type: ADME, organism-based; settings: in vivo
Summary of the method: (§1)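 Female Sprague–Dawley rats (140–160 g, four per time point), fed ad lib, ether-anesthetized just before injection. Radiotracer bound to human serum albumin in ethanol–saline, given by femoral vein (≈50 μCi/rat). Rats sacrificed at 5, 10, 15, 30 or 60 min. Tissues excised and weighed, activity measured by γ-counting, expressed as %ID/g.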

[2] = test system: Rattus norvegicus; assay: Biodistribution in rat heart after 15 min of intravenous injection at a dose of […]; type: ADME, organism-based; settings: in vivo, 0.25 h; summary of the method: as §1
[3] = test system: Rattus norvegicus; assay: Biodistribution in rat kidney after 5 min of intravenous injection at a dose of […]; type: ADME, organism-based; settings: in vivo; summary of the method: as §1
[4] = test system: Rattus norvegicus; assay: Biodistribution in rat kidney after 1 h of intravenous injection at a dose of […]; type: ADME, organism-based; settings: in vivo; summary of the method: as §1
[5] = test system: Rattus norvegicus; assay: Biodistribution in rat liver after 15 min of intravenous injection at a dose of […]; type: ADME, organism-based; settings: in vivo, 0.25 h; summary of the method: as §1
[6] = test system: Rattus norvegicus; assay: Biodistribution in rat muscle after 10 min of intravenous injection at a dose of […]; type: ADME, organism-based, Muscle tissue; settings: in vivo; summary of the method: as §1
[7] = test system: Rattus norvegicus; assay: Biodistribution in rat blood after 30 min of intravenous injection at a dose of […]; type: ADME, organism-based; settings: in vivo, 0.5 h; summary of the method: as §1
[8] = test system: Rattus norvegicus; assay: Biodistribution in rat blood after 10 min of intravenous injection at a dose of […]; type: ADME, organism-based; settings: in vivo; summary of the method: as §1
[9] = test system: Rattus norvegicus; assay: Biodistribution in rat kidney after 30 min of intravenous injection at a dose of […]; type: ADME, organism-based; settings: in vivo, 0.5 h; summary of the method: as §1
[10] = test system: Rattus norvegicus; assay: Biodistribution in rat liver after 30 min of intravenous injection at a dose of […]; type: ADME, organism-based; settings: in vivo, 0.5 h; summary of the method: as §1
[11] = test system: Rattus norvegicus; assay: Biodistribution in rat kidney after 15 min of intravenous injection at a dose of […]; type: ADME, organism-based; settings: in vivo, 0.25 h; summary of the method: as §1
[12] = test system: Rattus norvegicus; assay: Biodistribution in rat muscle after 5 min of intravenous injection at a dose of […]; type: ADME, organism-based, Muscle tissue; settings: in vivo; summary of the method: as §1
[13] = test system: Rattus norvegicus; assay: Biodistribution in rat blood after 5 min of intravenous injection at a dose of […]; type: ADME, organism-based; settings: in vivo; summary of the method: as §1
[14] = test system: Rattus norvegicus; assay: Biodistribution in rat heart after 5 min of intravenous injection at a dose of […]; type: ADME, organism-based; settings: in vivo; summary of the method: as §1
[15] = test system: Rattus norvegicus; assay: Biodistribution in rat lung after 10 min of intravenous injection at a dose of […]; type: ADME, organism-based; settings: in vivo; summary of the method: as §1
[16] = test system: Rattus norvegicus; assay: Biodistribution in rat blood after 15 min of intravenous injection at a dose of […]; type: ADME, organism-based; settings: in vivo, 0.25 h; summary of the method: as §1
[17] = test system: Rattus norvegicus; assay: Biodistribution in rat muscle after 30 min of intravenous injection at a dose of […]; type: ADME, organism-based, Muscle tissue; settings: in vivo, 0.5 h; summary of the method: as §1
[18] = test system: Rattus norvegicus; assay: Biodistribution in rat lung after 5 min of intravenous injection at a dose of […]; type: ADME, organism-based; settings: in vivo; summary of the method: as §1
[19] = test system: Rattus norvegicus; assay: Biodistribution in rat lung after 30 min of intravenous injection at a dose of […]; type: ADME, organism-based; settings: in vivo, 0.5 h; summary of the method: as §1
[20] = test system: Rattus norvegicus; assay: Biodistribution in rat blood after 1 hr of intravenous injection at a dose of […]; type: ADME, organism-based; settings: in vivo; summary of the method: as §1
[21] = test system: Rattus norvegicus; assay: Biodistribution in rat lung after 1 hr of intravenous injection at a dose of […]; type: ADME, organism-based; settings: in vivo; summary of the method: as §1
[22] = test system: Rattus norvegicus; assay: Biodistribution in rat liver after 1 hr of intravenous injection at a dose of […]; type: ADME, organism-based; settings: in vivo; summary of the method: as §1
[23] = test system: Rattus norvegicus; assay: Biodistribution in rat heart after 1 hr of intravenous injection at a dose of […]; type: ADME, organism-based; settings: in vivo; summary of the method: as §1
[24] = test system: Rattus norvegicus; assay: Biodistribution in rat muscle after 15 min of intravenous injection at a dose of […]; type: ADME, organism-based, Muscle tissue; settings: in vivo, 0.25 h; summary of the method: as §1
[25] = test system: Rattus norvegicus; assay: Biodistribution in rat heart after 30 min of intravenous injection at a dose of […]; type: ADME, organism-based; settings: in vivo, 0.5 h; summary of the method: as §1
[26] = test system: Rattus norvegicus; assay: Biodistribution in rat lung after 15 min of intravenous injection at a dose of […]; type: ADME, organism-based; settings: in vivo, 0.25 h; summary of the method: as §1
[27] = test system: Rattus norvegicus; assay: Biodistribution in rat muscle after 1 hr of intravenous injection at a dose of […]; type: ADME, organism-based, Muscle tissue; settings: in vivo; summary of the method: as §1
[28] = test system: Rattus norvegicus; assay: Biodistribution in rat heart after 10 min of intravenous injection at a dose of […]; type: ADME, organism-based; settings: in vivo; summary of the method: as §1
[29] = test system: Rattus norvegicus; assay: Biodistribution in rat liver after 10 min of intravenous injection at a dose of […]; type: ADME, organism-based; settings: in vivo; summary of the method: as §1
[30] = test system: Rattus norvegicus; assay: Biodistribution in rat kidney after 10 min of intravenous injection at a dose of […]; type: ADME, organism-based; settings: in vivo; summary of the method: as §1

Question: Which results are given for `CCCCCCCCCCCCCCCC(=O)O` [PALMITIC ACID]?
Answer: ID/g [1]: 8.189% and 5.94%; ID/g [2]: 0.981% and 1.011%; ID/g [3]: 1.154% and 0.994%; ID/g [4]: 1.166% and 1.238%; ID/g [5]: 8.195% and 6.252%; ID/g [6]: 0.198% and 0.179%; ID/g [7]: 0.43% and 0.329%; ID/g [8]: 0.171% and 0.13%; ID/g [9]: 1.28% and 1.301%; ID/g [10]: 8.25% and 5.62%; ID/g [11]: 1.105% and 1.184%; ID/g [12]: 0.197% and 0.183%; ID/g [13]: 0.25% and 0.116%; ID/g [14]: 1.675% and 0.996%; ID/g [15]: 1.427% and 1.272%; ID/g [16]: 0.31% and 0.373%; ID/g [17]: 0.222% and 0.198%; ID/g [18]: 1.353% and 0.945%; ID/g [19]: 1.423% and 1.173%; ID/g [20]: 0.237% and 0.157%; ID/g [21]: 1.154% and 1.08%; ID/g [22]: 6.944% and 4.853%; ID/g [23]: 1.159% and 0.792%; ID/g [24]: 0.221% and 0.166%; ID/g [25]: 1.813% and 0.941%; ID/g [26]: 1.165% and 1.246%; ID/g [27]: 0.237% and 0.194%; ID/g [28]: 1.372% and 1.08%; ID/g [29]: 8.38% and 8.36%; ID/g [30]: 1.184% and 1.343%
